Laboratory results published in ChEMBL document CHEMBL1147762, “A new chemical tool for exploring the physiological function of the PDE2 isozyme” (Bioorg Med Chem Lett, 2006).
Values after ≈ are worked out from the molar mass of the structure shown.

What was measured:
[1] = target: Glutamate receptor ionotropic AMPA (Homo sapiens) (UniProt P48058+P42263+P42262+P42261); assay: Percentage binding to AMPA at 10 uM; format: protein-complex assay
Phosphodiesterase 1 = Phosphodiesterase 1 (Homo sapiens, UniProt P54750+Q01064+Q14123); assay: Inhibitory activity against PDE1 by scintillation proximity assay; format: protein assay
Procedure, shortened: (§1)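 Phosphodiesterase inhibition run as a scintillation proximity assay, with enzyme at a concentration in the linear range. Final substrate was 1 µM, below one-third of the enzyme K_M, so that IC50 approximates Ki. Values are means of n experiments with standard deviation.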

[2] = target: B1 bradykinin receptor (Homo sapiens) (UniProt P46663); assay: Percentage binding to bradykinin B1 at 10 uM
[3] = target: Platelet-activating factor receptor (Homo sapiens) (UniProt P25105); assay: Percentage binding to PAF at 10 uM
Platelet-activating factor receptor (Homo sapiens), sequence (P25105 whole entry): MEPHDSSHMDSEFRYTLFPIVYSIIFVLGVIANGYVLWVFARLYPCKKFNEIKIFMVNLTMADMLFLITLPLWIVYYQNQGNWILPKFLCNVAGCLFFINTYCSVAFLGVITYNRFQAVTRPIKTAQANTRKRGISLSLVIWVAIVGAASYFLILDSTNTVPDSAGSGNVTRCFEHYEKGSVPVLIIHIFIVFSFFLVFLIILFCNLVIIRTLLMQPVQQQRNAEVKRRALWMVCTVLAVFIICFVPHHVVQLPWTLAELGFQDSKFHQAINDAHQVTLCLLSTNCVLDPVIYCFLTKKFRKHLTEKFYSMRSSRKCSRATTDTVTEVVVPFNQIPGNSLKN

[4] = target: D(4) dopamine receptor (Homo sapiens) (UniProt P21917); assay: Percentage binding to dopamine D4 at 10 uM
[5] = target: Dual specificity tyrosine-phosphorylation-regulated kinase 1A (Homo sapiens) (UniProt Q13627); assay: Inhibition of DYRK1A at 10 uM
[6] = target: Phosphorylase kinase (Homo sapiens) (UniProt P15735+P46020+P46019+Q93100+Q16816); assay: Inhibition of PHK at 10 uM; format: protein-complex assay
[7] = Cmax in rat; format: ADME, organism-based; conditions: Sprague-Dawley, in vivo
Procedure, shortened: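 Sprague–Dawley rats were dosed intravenously at 1 mg/kg in EtOH:PEG 400:H2O (1:4:5) and orally at 30 mg/kg in 0.5% methylcellulose.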

[8] = Activity against GABA uptake at 10 uM
Procedure, shortened: (§2)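 Single-concentration screen within a panel of 54 receptors and ion channels, measuring binding or interaction at each target.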

[9] = target: cAMP-dependent protein kinase (PKA) (Homo sapiens) (UniProt P22694+P17612+P22612); assay: Inhibition of PKA at 10 uM; format: protein assay
[10] = target: cAMP and cAMP-inhibited cGMP 3',5'-cyclic phosphodiesterase 10A (Homo sapiens, UniProt Q9Y233); assay: Inhibitory activity against PDE10 by scintillation proximity assay; procedure, shortened: as §1
[11] = target: High affinity cAMP-specific and IBMX-insensitive 3',5'-cyclic phosphodiesterase 8B (Homo sapiens, UniProt O95263); assay: Inhibitory activity against PDE8B by scintillation proximity assay
Procedure, shortened: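 Scintillation proximity assay for phosphodiesterase inhibition. Enzyme is used at a concentration within the linear range, and its KM was measured. Final substrate concentration is 1 µM, below one-third of KM, so IC50 approximates Ki. Results are means of n experiments with standard deviation.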

[12] = target: Serine/threonine-protein kinase Chk1 (Homo sapiens) (UniProt O14757); assay: Inhibition of CHK1 at 10 uM
[13] = target: Voltage-dependent N-type calcium channel subunit alpha-1B (Homo sapiens) (UniProt Q00975); assay: Percentage binding to Ca2+ channel N at 10 uM
[14] = target: Kappa-type opioid receptor (Homo sapiens) (UniProt P41145); assay: Percentage binding to opioid kappa at 10 uM
Kappa-type opioid receptor (Homo sapiens), sequence (P41145 whole entry): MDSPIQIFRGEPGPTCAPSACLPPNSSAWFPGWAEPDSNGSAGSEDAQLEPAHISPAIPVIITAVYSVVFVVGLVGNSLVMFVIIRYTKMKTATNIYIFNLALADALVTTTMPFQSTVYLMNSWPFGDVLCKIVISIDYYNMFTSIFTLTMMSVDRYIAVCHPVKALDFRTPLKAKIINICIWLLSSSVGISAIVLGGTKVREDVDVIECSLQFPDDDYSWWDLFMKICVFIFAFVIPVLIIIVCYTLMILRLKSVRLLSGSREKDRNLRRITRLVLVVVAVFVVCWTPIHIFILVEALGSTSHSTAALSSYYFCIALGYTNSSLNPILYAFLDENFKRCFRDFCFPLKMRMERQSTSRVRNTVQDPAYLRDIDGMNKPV

[15] = target: Mitogen-activated protein kinase 13 (Homo sapiens) (UniProt O15264); assay: Inhibition of SAPK4 at 10 uM
[16] = target: Tyrosine-protein kinase Lck (Homo sapiens) (UniProt P06239); assay: Inhibition of LCK at 10 uM
Tyrosine-protein kinase Lck (Homo sapiens), sequence (P06239 2-509 limits assumed): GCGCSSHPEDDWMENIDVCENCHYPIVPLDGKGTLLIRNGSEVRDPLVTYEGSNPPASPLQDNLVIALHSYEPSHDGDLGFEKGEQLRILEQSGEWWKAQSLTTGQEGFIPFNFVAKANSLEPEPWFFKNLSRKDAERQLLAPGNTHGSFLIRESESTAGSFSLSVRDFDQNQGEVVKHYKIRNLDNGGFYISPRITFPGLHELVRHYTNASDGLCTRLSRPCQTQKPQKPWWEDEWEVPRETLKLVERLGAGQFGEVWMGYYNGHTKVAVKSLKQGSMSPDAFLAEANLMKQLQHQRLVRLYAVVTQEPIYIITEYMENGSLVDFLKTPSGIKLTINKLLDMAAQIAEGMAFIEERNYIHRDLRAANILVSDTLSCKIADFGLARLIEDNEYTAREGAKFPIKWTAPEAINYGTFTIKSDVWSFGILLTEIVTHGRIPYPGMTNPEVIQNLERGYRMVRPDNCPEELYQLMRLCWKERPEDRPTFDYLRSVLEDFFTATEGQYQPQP

[17] = target: Histamine H2 receptor (Homo sapiens) (UniProt P25021); assay: Percentage binding to histamine H2 at 10 uM
Histamine H2 receptor (Homo sapiens), sequence (P25021 whole entry): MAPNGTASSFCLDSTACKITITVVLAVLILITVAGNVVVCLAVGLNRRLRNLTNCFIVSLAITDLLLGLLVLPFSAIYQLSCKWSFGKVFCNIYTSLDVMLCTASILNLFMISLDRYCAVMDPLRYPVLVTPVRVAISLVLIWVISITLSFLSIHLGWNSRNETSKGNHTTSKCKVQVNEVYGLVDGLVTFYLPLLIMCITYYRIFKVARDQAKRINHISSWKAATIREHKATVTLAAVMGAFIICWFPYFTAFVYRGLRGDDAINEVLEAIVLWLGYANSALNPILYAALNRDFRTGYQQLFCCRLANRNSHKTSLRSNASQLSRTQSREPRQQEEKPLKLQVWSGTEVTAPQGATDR

[18] = target: Adrenergic receptor alpha-1 (Homo sapiens) (UniProt P35348+P25100+P35368); assay: Percentage binding to adrenergic alpha-1 receptor at 10 uM; format: protein assay
Phosphodiesterase 3 = Phosphodiesterase 3 (Homo sapiens, UniProt Q14432+Q13370); assay: Inhibitory activity against PDE3 by scintillation proximity assay; format: protein assay; procedure, shortened: as §1
[19] = Oral bioavailability in rat; format: ADME, organism-based; conditions: Sprague-Dawley, in vivo
Procedure, shortened: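 Sprague–Dawley rats were dosed intravenously at 1 mg/kg in EtOH:PEG 400:H2O (1:4:5) and orally at 30 mg/kg in 0.5% methylcellulose. Plasma was sampled at 0.083, 0.25, 0.5, 1, 2, 4, 6 and 8 h after dosing and analysed.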

[20] = target: 3',5'-cyclic-AMP phosphodiesterase 4B (Homo sapiens, UniProt Q07343); assay: Inhibitory activity against PDE4B by scintillation proximity assay; procedure, shortened: as §1
[21] = target: Voltage-dependent L-type calcium channel subunit alpha-1D (Homo sapiens) (UniProt Q01668); assay: Percentage binding to Ca2+ channel D at 10 uM; procedure, shortened: as §2
Voltage-dependent L-type calcium channel subunit alpha-1D (Homo sapiens), sequence (Q01668 whole entry): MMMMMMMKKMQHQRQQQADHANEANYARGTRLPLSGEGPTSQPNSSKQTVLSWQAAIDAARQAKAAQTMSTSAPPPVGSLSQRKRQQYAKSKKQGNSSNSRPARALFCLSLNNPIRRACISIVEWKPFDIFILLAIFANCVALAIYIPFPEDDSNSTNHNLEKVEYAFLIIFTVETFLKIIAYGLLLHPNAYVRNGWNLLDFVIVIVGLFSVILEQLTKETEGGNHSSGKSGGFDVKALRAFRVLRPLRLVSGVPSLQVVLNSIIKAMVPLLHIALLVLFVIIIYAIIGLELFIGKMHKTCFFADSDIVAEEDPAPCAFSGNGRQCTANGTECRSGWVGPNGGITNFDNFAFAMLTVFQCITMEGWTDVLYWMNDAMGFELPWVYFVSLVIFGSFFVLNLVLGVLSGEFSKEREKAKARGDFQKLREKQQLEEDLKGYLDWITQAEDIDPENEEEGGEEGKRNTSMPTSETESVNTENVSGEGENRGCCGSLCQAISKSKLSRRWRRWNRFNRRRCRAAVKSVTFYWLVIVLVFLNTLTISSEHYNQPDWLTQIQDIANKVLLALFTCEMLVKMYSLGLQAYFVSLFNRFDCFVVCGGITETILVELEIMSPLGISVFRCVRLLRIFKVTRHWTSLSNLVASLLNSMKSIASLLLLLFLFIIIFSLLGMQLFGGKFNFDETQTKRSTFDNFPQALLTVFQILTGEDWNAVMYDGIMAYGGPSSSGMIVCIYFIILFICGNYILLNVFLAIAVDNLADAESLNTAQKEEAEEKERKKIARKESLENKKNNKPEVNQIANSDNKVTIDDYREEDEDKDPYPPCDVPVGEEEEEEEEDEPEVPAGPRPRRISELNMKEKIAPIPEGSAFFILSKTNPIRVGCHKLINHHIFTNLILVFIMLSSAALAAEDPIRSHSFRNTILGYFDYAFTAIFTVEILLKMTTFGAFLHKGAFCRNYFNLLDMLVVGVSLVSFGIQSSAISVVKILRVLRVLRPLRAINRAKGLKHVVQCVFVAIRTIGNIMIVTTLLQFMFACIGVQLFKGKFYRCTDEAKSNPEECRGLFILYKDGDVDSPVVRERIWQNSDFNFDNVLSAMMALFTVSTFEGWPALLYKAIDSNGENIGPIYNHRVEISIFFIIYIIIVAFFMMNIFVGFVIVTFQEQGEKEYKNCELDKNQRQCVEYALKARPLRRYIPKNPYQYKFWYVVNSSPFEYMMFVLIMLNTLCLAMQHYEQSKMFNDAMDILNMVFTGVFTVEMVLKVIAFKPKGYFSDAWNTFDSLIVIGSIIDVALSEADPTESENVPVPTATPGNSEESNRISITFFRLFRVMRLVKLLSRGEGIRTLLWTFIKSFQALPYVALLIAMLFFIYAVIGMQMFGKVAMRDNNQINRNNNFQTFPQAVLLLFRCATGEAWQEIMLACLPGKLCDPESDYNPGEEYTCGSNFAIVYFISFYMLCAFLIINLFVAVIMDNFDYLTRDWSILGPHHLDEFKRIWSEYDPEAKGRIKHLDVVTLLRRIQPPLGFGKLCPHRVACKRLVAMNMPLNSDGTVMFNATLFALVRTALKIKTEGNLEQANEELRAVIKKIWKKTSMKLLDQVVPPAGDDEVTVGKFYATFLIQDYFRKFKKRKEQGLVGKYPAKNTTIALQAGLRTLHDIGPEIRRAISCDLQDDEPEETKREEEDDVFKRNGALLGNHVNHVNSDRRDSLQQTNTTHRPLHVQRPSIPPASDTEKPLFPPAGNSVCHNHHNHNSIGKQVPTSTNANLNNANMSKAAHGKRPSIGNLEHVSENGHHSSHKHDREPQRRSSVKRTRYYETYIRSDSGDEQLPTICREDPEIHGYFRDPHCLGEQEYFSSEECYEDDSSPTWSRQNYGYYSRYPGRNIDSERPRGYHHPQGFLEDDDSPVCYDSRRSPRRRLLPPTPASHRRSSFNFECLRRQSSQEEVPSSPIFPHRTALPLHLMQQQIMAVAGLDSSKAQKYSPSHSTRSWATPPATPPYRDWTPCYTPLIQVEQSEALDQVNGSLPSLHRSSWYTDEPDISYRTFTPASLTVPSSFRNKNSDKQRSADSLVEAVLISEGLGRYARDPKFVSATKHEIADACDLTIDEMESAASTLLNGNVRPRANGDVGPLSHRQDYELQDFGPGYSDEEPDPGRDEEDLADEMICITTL

[22] = target: 5-hydroxytryptamine receptor 2A (Homo sapiens) (UniProt P28223); assay: Percentage binding to serotonin 5HT2A at 10 uM
[23] = target: Voltage-dependent L-type calcium channel subunit alpha-1D (Homo sapiens) (UniProt Q01668); assay: Percentage binding to dihydropyridine sensitive Ca2+ channel D at 10 uM; procedure, shortened: as §2
[24] = target: Serine/threonine-protein kinase Nek2 (Homo sapiens) (UniProt P51955); assay: Inhibition of NEK2 at 10 uM
[25] = Percentage binding to neuronal NACHR at 10 uM; procedure, shortened: as §2
[26] = target: Mitogen-activated protein kinase 11 (Homo sapiens) (UniProt Q15759); assay: Inhibition of SAPK2b at 10 uM
[27] = target: Adenosine receptor A2a (Homo sapiens) (UniProt P29274); assay: Percentage binding to adenosine A2a receptor at 10 uM
Adenosine receptor A2a (Homo sapiens), sequence (P29274 whole entry): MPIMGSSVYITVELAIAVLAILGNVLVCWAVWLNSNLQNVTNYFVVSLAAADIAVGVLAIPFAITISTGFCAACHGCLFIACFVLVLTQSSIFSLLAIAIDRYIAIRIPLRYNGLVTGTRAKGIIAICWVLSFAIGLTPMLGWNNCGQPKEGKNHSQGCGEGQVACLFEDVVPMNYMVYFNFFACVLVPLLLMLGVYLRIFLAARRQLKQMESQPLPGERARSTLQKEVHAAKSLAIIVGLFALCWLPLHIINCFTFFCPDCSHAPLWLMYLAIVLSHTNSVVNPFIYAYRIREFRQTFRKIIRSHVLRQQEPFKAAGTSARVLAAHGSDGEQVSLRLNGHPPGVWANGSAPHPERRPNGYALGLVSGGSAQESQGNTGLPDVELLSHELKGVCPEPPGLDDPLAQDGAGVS

[28] = target: D(1A) dopamine receptor (Homo sapiens) (UniProt P21728); assay: Percentage binding to dopamine D1 at 10 uM
[29] = target: 5-hydroxytryptamine receptor 7 (Homo sapiens) (UniProt P34969); assay: Percentage binding to serotonin 5HT7 at 10 uM
[30] = target: Type-1 angiotensin II receptor (Homo sapiens) (UniProt P30556); assay: Percentage binding to angiotensin II type1 receptor at 10 uM
[31] = target: Sodium-dependent serotonin transporter (Homo sapiens) (UniProt P31645); assay: Activity against serotonin uptake at 10 uM
[32] = Turbidimetric solubility at pH 7; format: ADME, organism-based, Homo sapiens
[33] = Percentage binding to GABA at 10 uM; procedure, shortened: as §2
[34] = target: Ribosomal protein S6 kinase alpha-1 (Homo sapiens) (UniProt Q15418); assay: Inhibition of RSK1 at 10 uM
[35] = target: RAC-alpha serine/threonine-protein kinase (Homo sapiens) (UniProt P31749); assay: Inhibition of PKBalpha at 10 uM
[36] = target: Histamine H3 receptor (Homo sapiens) (UniProt Q9Y5N1); assay: Percentage binding to histamine H3 at 10 uM
[37] = target: Protein kinase C alpha type (Homo sapiens) (UniProt P17252); assay: Inhibition of PKCalpha at 10 uM
[38] = target: Histamine H1 receptor (Homo sapiens) (UniProt P35367); assay: Percentage binding to histamine H1 at 10 uM
Histamine H1 receptor (Homo sapiens), sequence (P35367 whole entry): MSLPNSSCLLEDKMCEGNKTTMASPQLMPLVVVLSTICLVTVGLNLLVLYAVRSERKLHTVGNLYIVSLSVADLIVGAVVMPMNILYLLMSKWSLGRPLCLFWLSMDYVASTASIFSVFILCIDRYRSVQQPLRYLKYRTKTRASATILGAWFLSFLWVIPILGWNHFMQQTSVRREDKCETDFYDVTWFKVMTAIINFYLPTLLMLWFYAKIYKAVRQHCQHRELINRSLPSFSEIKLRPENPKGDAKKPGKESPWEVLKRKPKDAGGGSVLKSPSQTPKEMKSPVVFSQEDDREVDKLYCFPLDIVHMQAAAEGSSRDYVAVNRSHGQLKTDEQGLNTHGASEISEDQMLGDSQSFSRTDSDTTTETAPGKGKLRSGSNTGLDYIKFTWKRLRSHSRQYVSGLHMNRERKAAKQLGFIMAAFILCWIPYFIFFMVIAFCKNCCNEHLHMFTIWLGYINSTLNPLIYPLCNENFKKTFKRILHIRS

[39] = target: Mu-type opioid receptor (Homo sapiens) (UniProt P35372); assay: Percentage binding to opioid mu at 10 uM
Mu-type opioid receptor (Homo sapiens), sequence (P35372 whole entry): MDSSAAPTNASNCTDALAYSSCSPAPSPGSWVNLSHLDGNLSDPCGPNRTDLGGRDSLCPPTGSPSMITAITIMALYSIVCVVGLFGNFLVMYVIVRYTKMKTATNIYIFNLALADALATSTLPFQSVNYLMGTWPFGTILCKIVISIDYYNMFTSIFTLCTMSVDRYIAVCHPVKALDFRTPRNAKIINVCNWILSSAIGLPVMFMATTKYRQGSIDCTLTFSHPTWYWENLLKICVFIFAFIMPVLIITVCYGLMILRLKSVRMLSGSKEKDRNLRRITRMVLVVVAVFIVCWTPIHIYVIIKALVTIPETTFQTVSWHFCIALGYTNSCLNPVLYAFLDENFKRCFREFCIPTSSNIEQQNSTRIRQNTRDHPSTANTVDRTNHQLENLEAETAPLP

[40] = target: D(2) dopamine receptor (Homo sapiens) (UniProt P14416); assay: Percentage binding to dopamine D2 at 10 uM

Compound `CN1C(=O)C(C(=O)Nc2nncs2)c2cc3occc3cc21` (configuration not stated) has an Activity [1] of 20%, an IC50 (Phosphodiesterase 1) of over 16 µM and an Activity [2] of 0%. For the same compound, the Activity [3] was 21%, the Activity [4] was 0% and the inhibition [5] was 53%. For the same compound, the inhibition [6] was 0%, the Cmax [7] was 8300 ng/mL and the Activity [8] was 8%. It also gave an inhibition [9] of 16%, an IC50 [10] of over 16 µM and an IC50 [11] of over 16 µM. It also gave an inhibition [12] of 0%, an Activity [13] of 0% and an Activity [14] of 0%. For the same compound, the inhibition [15] was 13%, the inhibition [16] was 5% and the Activity [17] was 0%. The Activity [18] was 0%, the IC50 (Phosphodiesterase 3) was over 16 µM and the bioavailability [19] was 41%. It also gave an IC50 [20] of over 16 µM, an Activity [21] of 0% and an Activity [22] of 15%. For the same compound, the Activity [23] was 0%, the inhibition [24] was 0% and the Activity [25] was 7%. For the same compound, the inhibition [26] was 5%, the Activity [27] was 24% and the Activity [28] was 5%. It also gave an Activity [29] of 0%, an Activity [30] of 11% and an Activity [31] of 0%. For the same compound, the solubility kinetic [32] was 55 µg/mL (≈ 175 µM), the Activity [33] was 3% and the inhibition [34] was 1%. It also gave an inhibition [35] of 14%, an Activity [36] of 0% and an inhibition [37] of 13%. The Activity [38] was 7%, the Activity [39] was 3% and the Activity [40] was 12%.
